Results taken from the EternaBench riboswitch data.

Tested on: MS2 coat protein
Assay: apparent Kd, MS2 coat protein; higher = weaker binding; RNA-MaP array; FMN 200 µM where present
Procedure, shortened: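 Binding was read on Illumina sequencing-chip clusters where stalled E. coli RNA polymerase had transcribed each design. A titration of SNAP-549-labelled MS2 coat protein began at 0.7 or 1.5 nM and doubled to 3 µM, once without ligand and once with constant ligand, in 100 mM Tris-HCl pH 7.5, 80 mM KCl, 4 mM MgCl2, BSA, DTT, yeast tRNA and Tween-20. The apparent Kd is the median of filtered per-cluster binding-curve fits, based on green signal normalised to red-channel RNA signal and control-cluster median Fmax.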

[1] = designed as: ON switch for flavin mononucleotide, no ligand
[2] = ligand present: flavin mononucleotide, designed as: ON switch for flavin mononucleotide
[3] = designed as: OFF switch for flavin mononucleotide, no ligand
[4] = ligand present: flavin mononucleotide, designed as: OFF switch for flavin mononucleotide

Row | Sequence | apparent Kd [1] [nM] | apparent Kd [2] [nM] | apparent Kd [3] [nM] | apparent Kd [4] [nM]
1 | AAUUGACAUGAGGAUCACCCAUGUCCACCAAACGGAGGAUAUUGGGCGGCAAAACGUUGUUAAGAAGGCCGAAAUU | 34.1 | 88.3 |  | 
2 | CCGAGGCGAGGAUAUAUGAAGGACACAACAUUUAGGGUAAGACAUGAGGAUCACCCAUGUAGAAGGCGCGACGC |  |  | 63.4 | 55.8
3 | AAAAGGCUAGGAUAUACAUGAGGAUCACCCAUGUGUACUGGACAUGCGGUAUGCGUAUGUAGAAGGAGUAUAAA |  |  | 14.4 | 21.6
4 | CAGUACUGAGGAUAUACAUGAGGAUCACCCAUGUGCCUCAGGUAGGAUACUACCAUUAGUAGAAGGCAGUACUG |  |  | 197 | 37.7
5 | UUUUAGUGAGGAUAUACAUUUUUUUAAUUAUUUAUAAUAUUACAUGAGGAUCACCCAUGUAGAAGGCACAUUUU |  |  | 24.3 | 22.4
6 | UAUAAUACAUAGGAUAUCGAAUAAAUCAUUUAACGAGAAGGAUGAACAUGAGGAUCACCCAUGUGGUAUCAUGG |  |  | 263 | 241
7 | UUAUGUGUUGUAGGAUAUCAUUAGAUUUGUAAUUUAAUUGUAAUUUAUAUAUGAGAAGGACAUUUACAUGAGGAUCACCCAUGU |  |  | 22.3 | 13.4
8 | CGUCCGUGGGUAGUGAUCGUACAUGAGGAUCACCCAUGUGGGAAGGAUAUGCAUGCACGUGGACAGCAGAAGGUCCCACAACAA |  |  | 154 | 86
9 | CUUUUGUGAGGAUAUUCGUAGUAGGGUCAUGGCACUAUUAUGAAGAAGGCACAUGAGGAUCACCCAUGUACCUU |  |  | 15.3 | 26.8
10 | UGGUACUAGGGAGGAUAUGGGAAGACACAUGAGGAUCACCCAUGUUUAAGAAUGCCGAGAGGCAACUAGAAGGCCCUAGUACCU | 71.9 | 7.95 |  | 
11 | AGUACUACAGGAUAUACGAGGGAGGUCCACGUGACCCUUAUACAUGAGGAUCACCCAUGUAGAAGGGUAGUACA |  |  | 80.3 | 16.4
12 | GAGUGGAGGUAAGGAUAUAUAAUGAUAAUCACAGUAGAAGGUACUAACAUGAGGAUCACCCAUGUAGGACUAUACCAGAGAGGG | 16.9 | 15.3 |  | 
13 | CUUUUGUGAGGAUAUCAGUAGUAAUACAAUAGUAUUAUUACUGAGAAGGCACAUGAGGAUCACCCAUGUUCCUC |  |  | 40.9 | 125
14 | GUCAGCUCGUGAGGAUAUACAUGUGCUGGAUACAGCACUAAUUAAUUCACAUGAGGAUCACCCAUGUAGAAGGCACGAGCUGAU |  |  | 16.1 | 18.8
15 | GAGAAGUCAGGAUAUCCAUGGCGGCACUUGCGUGGUGGCGUGGAGAAGGGACAUGAGGAUCACCCAUGUAAAGU |  |  | 49.8 | 39.1
16 | UCAGGCUUCGAGAAGGACAUGAGGAUCACCCAUGUGCGUGUGAAGCAGCCAAAAGGCUGCAUCAUGUAGGAUAUCGGAGUCUGC |  |  | 81.8 | 552
17 | GUAGCUAUUAAAGGAUAUUCAUACCGGAAACGGACAUGAGGAUCACCCAUGUGGCGAAAGCCUUGGGAGAAGGUUAUUAGCUAC | 378 | 15.6 |  | 
18 | AUAUUGUGAGGAUAUGAACUUUGUAUCGAAAGAUACUAAGUUCAGAAGGCACAUGAGGAUCACCCAUGUUUCUC |  |  | 82.2 | 1130
19 | CCGGGCUAGGAGAAGGGCUAGAGUGUGAUAUAUUUGCCCGCGAGCACAUGAGGAUCACCCAUGUAGCAGGAUAUCCAAGCCGAU |  |  | 7.33 | 18
20 | GAGAGAGGGUGAGGAUAUUCAGUAAUAAUGAUAGAAGAAGGCACAGACAUGAGGAUCACCCAUGUGGGAAUAAUCCAGAGAGAG | 182 | 207 |  | 
21 | GUUCCACAUGAGGAUCACCCAUGUGAGGAUAUGGAUUCGCUGGCCGUAGCCAGUGGAUCCAGAAGGCGCGUGAU |  |  | 77.4 | 96.6
22 | AGUGACUACGUAGGAUAUUAAUUCAUGGACUACAUGAGGAUCACCCAUGUUUAUUUAACAUCAGCUAAGAAGGACGUGGUCACA | 16.6 | 8.5 |  | 
23 | UUACUGAUAUAGAAGGGUAUAUGGGAAUUACAUGAGGAUCACCCAUGUUUUAUAGGAUAUGUAUAUAGUAUUUAAUCAAGUUUA |  |  | 34.6 | 27.1
24 | UAAAUCUUGUAAGGAUAUACACGAGAUUCAAGUGUAGAAGGUACUUACAUGAGGAUCACCCAUGUAUACAUGGAUAAUAGAUAU | 211 | 64.5 |  | 

Row | Sequence | apparent Kd [1] [nM] | apparent Kd [2] [nM] | apparent Kd [3] [nM] | apparent Kd [4] [nM]
25 | AGACCCUGAACGAAAUCAUACAGUCAGGAUAUACAUGAGGAUCACCCAUGUGCGUACCAACUCGUGUAGAAGGGACUUUCAGGG |  |  | 12.3 | 30.2
26 | CAGAAACAUGAGGAUCACCCAUGUGAGGAUAUGCGUACGUUGUCCGUAGGCGACGUGCGCAGAAGGCACAAAGG |  |  | 132 | 256
27 | GUCAGCUCGUGAGGAUAUACAUGUGCUGGAUACAGCACUAUUAAGUUCACAUGAGGAUCACCCAUGUAGAAGGCACGAGCUGAU |  |  | 15.8 | 20.4
28 | UGCCUGAGUCGAGGAUAUUAUGGAUCAAUUAAUACAUGAGGAUCACCCAUGUAAUUAAUUUAACAUGAGAAGGCGACUCAGGCU | 11.3 | 8.51 |  | 
29 | GUCGGGUCUCACGCGUCGGUCCACAUGAGGAUCACCCAUGUCAAGGAUAUAGCGUCUUCCGGGCGUUAGAAGGUGACCAUUGGC |  |  | 34.6 | 48.1
30 | CCUAAGGAGGCAGGAUAUAGUGUGGUGGCCGGGCUCCCACGGCGAGCGGCACUAGAAGGGUCACUACAUGAGGAUCACCCAUGU | 73.3 | 30 |  | 
31 | AAGAUCGGAGGAUAUGAAAGGCGUUACAUGAGGAUCACCCAUGUCGGUUUCAUGUUCGUCUCAGAAGGCCGACUCC |  |  | 84.7 | 311
32 | UGAUAGGACAGAGGAUAUACGGAUAGGAUCUACUAUCUUUCUCAAAUAACAUGAGGAUCACCCAUGUAGAAGGCUGUCCUAUCU |  |  | 23.2 | 119
33 | UUCUGUGCCCAAAGUUAAAGCACAUGAGGAUCACCCAUGUGAAAGGAUAUGUGGCGUGUAACGUUAUAGAAGGUUCACAAACAA |  |  | 31.9 | 105
34 | UGUCGGAGCAGAGGAUAUUACAUGAGGAUCACCCAUGUAUGAACUAAUAGCUGGAAACAGCAAUGUAAGAAGGCUGCUCCGACA |  |  | 6.27 | 17.9
35 | AAGCACAGAGGAUAUACAUGGGUGAUAAAAAAAAUGUAAAAACAUGAGGAUCACCCAUGUAGAAGGCUGUGCAA |  |  | 22.6 | 16.5
36 | UCAUUGAUUGUGAGGAUAUCGAUGUGAUGGUUUGUCGAGAAGGCACAUGAGGAUCACCCAUGUGGGUGUGGGCU |  |  | 864 | 242
37 | GGGUACAUGGGAGGAUAUCCUCAAGAGACAUGAGGAUCACCCAUGUAUUAUAAGCCGAAAGGCAUGGAGAAGGCCCAUGUACCG | 62 | 19.1 |  | 
38 | ACUUAUUGAGGAUAUACAGAAAAUUACAUGAGGAUCACCCAUGUUCUUCAAUGUAUAUAUGUAGAAGGCAGAAUAG |  |  | 14.4 | 27.6
39 | GGCUUAAACACAGGAUAUAGUCUUAGGGCGAGACUAGAAGGGUGAAGUUCUCAUACAUGAGGAUCACCCAUGUCACGGAGGCUA | 45.1 | 169 |  | 
40 | GGCAUGUAAGGAUAUGUCCCUGAGUGCUUUGCGCUCAGGAAACAGAAGGUACAUGAGGAUCACCCAUGUGAUAA |  |  | 725 | 75.9
41 | UGUCAUAUAUAGAAGGGUAGUAGGGUUUUACAUGAGGAUCACCCAUGUAUUAUAGGAUAUGUGUAAAGUUAUUAUUAAAGUAAA |  |  | 29.1 | 21.5
42 | AGUCAGACAGGAUAUACGUGGAUGGAACACUUAUUUCCACUACAUGAGGAUCACCCAUGUAGAAGGGUCUGACA |  |  | 18.8 | 19.7
43 | GAAUGGGUAGAAGGACAUGAGGAUCACCCAUGUAGUGUGACUAAGGAUAUUAGAGAAGAUUGACGUAAGAAGGUAGAUGUGAGG |  |  | 134 | 117
44 | GUCUUUUUACAGAAGGUGUUUAACAUGAGGAUCACCCAUGUACAAAAGGUUAAAUUUGAUAAUAACAAGGAUAUGUACUAAUCA | 292 | 184 |  | 
45 | UACGUUCUACGCGACAUGAGGAUCACCCAUGUUAGCCGAUCACAGGAUAUGUUGGAGCCGGUCGAACAGAAGGGUGAGUCUGCU | 38.8 | 38.9 |  | 
46 | GGAUUACAUGAGGAUCACCCAUGUGAGGAUAUCGAUGUCCUCAAUCCCGUGCGGGACUCGAGAAGGCACUUGGA |  |  | 63 | 48.8
47 | UAGAAGUCAGGAUAUCCAGCUCGUCACUUGCGUGAUGAGUUGGAGAAGGGACAUGAGGAUCACCCAUGUAAAGC |  |  | 53.7 | 46.5
48 | AAUAACAGAGGAUAUACUAUUUUAUGUGUUUGUUAUUUUAAACAUGAGGAUCACCCAUGUAGAAGGCUGAUUGA |  |  | 46.7 | 46.6
